# Measured values as given in ChEMBL document CHEMBL1140232, “Surprising alteration of antibacterial activity of 5"-modified neomycin against resistant bacteria” (2008).
# Experiments:
# [1] = system: Staphylococcus aureus; assay: Antibacterial activity against aminoglycoside-susceptible Staphylococcus aureus ATCC 25923 after 12 to 18 hrs; format: functional
# Outline: (§1)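 Broth microdilution. Bacterial suspension adjusted with broth to absorbance 0.08–0.1 at 625 nm, diluted further in broth, and mixed in wells with 2-fold serial dilutions of compound. Plates incubated at 35°C for 12–18 h. MIC is the lowest concentration inhibiting growth; each determination repeated at least three times.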
# [2] = system: Enterococcus; assay: Ratio of kcat to Km of Enterococcus APH(3')-3a
# [3] = system: Escherichia coli; assay: Antibacterial activity against Escherichia coli TG1 pSF815 plasmid encoded for AAC(6')/APH(2') after 12 to 18 hrs; format: functional; outline: as §1
# [4] = system: Escherichia coli; assay: Antibacterial activity against Escherichia coli TG1 pET28a plasmid encoded for APH(3')-3a after 12 to 18 hrs; format: functional; outline: as §1
# [5] = system: Enterococcus; assay: Activity of Enterococcus APH(3')-3a
# [6] = system: Escherichia coli; assay: Antibacterial activity against aminoglycoside-susceptible Escherichia coli TG1 after 12 to 18 hrs; format: functional; outline: as §1
# [7] = system: Escherichia coli; assay: Antibacterial activity against aminoglycoside-susceptible Escherichia coli ATCC 25922 after 12 to 18 hrs; format: functional; outline: as §1
# [8] = system: Escherichia coli; assay: Antibacterial activity against Escherichia coli TG1 pTZ19U-3 plasmid encoded for APH(3')-1 after 12 to 18 hrs; format: functional; outline: as §1
Structure (SMILES),MIC [1],kcat/Km [2],MIC [3],MIC [4],Km [5],Vmax [5],kcat [5],MIC [6],MIC [7],MIC [8]
CN(C)Cc1cn(C[C@H]2O[C@@H](O[C@@H]3[C@@H](O)[C@H](N)C[C@H](N)[C@H]3O[C@H]3O[C@H](CN)[C@@H](O)[C@H](O)[C@H]3N)[C@H](O)[C@@H]2O[C@H]2O[C@@H](CN)[C@@H](O)[C@H](O)[C@H]2N)nn1,2 µg/mL,0.28 ×10⁴ /M/s,16 µg/mL,64 µg/mL,120 µM,0.65 µmol/min/mg,0.33 s⁻¹,8 µg/mL,8 µg/mL,≥ 2000 µg/mL
NC[C@@H]1O[C@H](O[C@H]2[C@@H](O)[C@H](O[C@@H]3[C@@H](O)[C@H](N)C[C@H](N)[C@H]3O[C@H]3O[C@H](CN)[C@@H](O)[C@H](O)[C@H]3N)O[C@@H]2Cn2cc(CNC(=O)c3cc(-c4ccccc4)nc4ccccc34)nn2)[C@H](N)[C@@H](O)[C@@H]1O,8 µg/mL,0.037 ×10⁴ /M/s,32 µg/mL,16 µg/mL,410 µM,0.3 µmol/min/mg,0.15 s⁻¹,8 µg/mL,32 µg/mL,500 µg/mL
C[C@H](N)C(=O)NC[C@H]1O[C@@H](O[C@@H]2[C@@H](O)[C@H](N)C[C@H](N)[C@H]2O[C@H]2O[C@H](CN)[C@@H](O)[C@H](O)[C@H]2N)[C@H](O)[C@@H]1O[C@H]1O[C@@H](CN)[C@@H](O)[C@H](O)[C@H]1N,0.5 µg/mL,0.75 ×10⁴ /M/s,16 µg/mL,64 µg/mL,60 µM,0.9 µmol/min/mg,0.45 s⁻¹,8 µg/mL,8 µg/mL,≥ 2000 µg/mL
NCc1cn(C[C@H]2O[C@@H](O[C@@H]3[C@@H](O)[C@H](N)C[C@H](N)[C@H]3O[C@H]3O[C@H](CN)[C@@H](O)[C@H](O)[C@H]3N)[C@H](O)[C@@H]2O[C@H]2O[C@@H](CN)[C@@H](O)[C@H](O)[C@H]2N)nn1,1 µg/mL,0.3 ×10⁴ /M/s,16 µg/mL,64 µg/mL,111 µM,0.68 µmol/min/mg,0.34 s⁻¹,16 µg/mL,8 µg/mL,1000 µg/mL
NC[C@@H]1O[C@H](O[C@H]2[C@@H](O)[C@H](O[C@@H]3[C@@H](O)[C@H](N)C[C@H](N)[C@H]3O[C@H]3O[C@H](CN)[C@@H](O)[C@H](O)[C@H]3N)O[C@@H]2CNC(=O)[C@@H](N)CO)[C@H](N)[C@@H](O)[C@@H]1O,1 µg/mL,1.2 ×10⁴ /M/s,16 µg/mL,32 µg/mL,42 µM,1.01 µmol/min/mg,0.51 s⁻¹,8 µg/mL,8 µg/mL,≥ 2000 µg/mL
NC[C@@H]1O[C@H](O[C@H]2[C@@H](O)[C@H](O[C@@H]3[C@@H](O)[C@H](N)C[C@H](N)[C@H]3O[C@H]3O[C@H](CN)[C@@H](O)[C@H](O)[C@H]3N)O[C@@H]2CNC(=O)CCC(=O)NC[C@H]2O[C@@H](O[C@@H]3[C@@H](O)[C@H](N)C[C@H](N)[C@H]3O[C@H]3O[C@H](CN)[C@@H](O)[C@H](O)[C@H]3N)[C@H](O)[C@@H]2O[C@H]2O[C@@H](CN)[C@@H](O)[C@H](O)[C@H]2N)[C@H](N)[C@@H](O)[C@@H]1O,2 µg/mL,< 0.01 ×10⁴ /M/s,16 µg/mL,64 µg/mL,> 500 µM,< 0.1 µmol/min/mg,< 0.05 s⁻¹,8 µg/mL,32 µg/mL,500 µg/mL
NC[C@@H]1O[C@@H](O[C@H]2[C@H](O)[C@@H](O[C@H]3O[C@H](CO)[C@@H](O)[C@H](N)[C@H]3O)[C@H](N)C[C@@H]2N)[C@@H](O)[C@H](O)[C@H]1O [KANAMYCIN A],–,42.4 ×10⁴ /M/s,–,125 µg/mL,8.2 µM,6.96 µmol/min/mg,3.48 s⁻¹,–,–,–

# Second part, the compound after the results:
MIC [1],kcat/Km [2],MIC [3],MIC [4],Km [5],Vmax [5],kcat [5],MIC [6],MIC [7],MIC [8],Structure (SMILES)
2 µg/mL,0.18 ×10⁴ /M/s,16 µg/mL,125 µg/mL,150 µM,0.54 µmol/min/mg,0.27 s⁻¹,16 µg/mL,8 µg/mL,≥ 2000 µg/mL,NC[C@@H]1O[C@H](O[C@H]2[C@@H](O)[C@H](O[C@@H]3[C@@H](O)[C@H](N)C[C@H](N)[C@H]3O[C@H]3O[C@H](CN)[C@@H](O)[C@H](O)[C@H]3N)O[C@@H]2Cn2cc(C3CCCCN3)nn2)[C@H](N)[C@@H](O)[C@@H]1O (stereo not given in full)
1 µg/mL,0.82 ×10⁴ /M/s,16 µg/mL,64 µg/mL,57 µM,0.93 µmol/min/mg,0.47 s⁻¹,8 µg/mL,8 µg/mL,≥ 2000 µg/mL,NC[C@@H]1O[C@H](O[C@H]2[C@@H](O)[C@H](O[C@@H]3[C@@H](O)[C@H](N)C[C@H](N)[C@H]3O[C@H]3O[C@H](CN)[C@@H](O)[C@H](O)[C@H]3N)O[C@@H]2CNC(=O)[C@H](N)CO)[C@H](N)[C@@H](O)[C@@H]1O
2 µg/mL,0.14 ×10⁴ /M/s,16 µg/mL,64 µg/mL,175 µM,0.4 µmol/min/mg,0.2 s⁻¹,16 µg/mL,16 µg/mL,≥ 2000 µg/mL,NC[C@@H]1O[C@H](O[C@H]2[C@@H](O)[C@H](O[C@@H]3[C@@H](O)[C@H](N)C[C@H](N)[C@H]3O[C@H]3O[C@H](CN)[C@@H](O)[C@H](O)[C@H]3N)O[C@@H]2Cn2cc(CNC(=O)[C@@H]3CCCN3)nn2)[C@H](N)[C@@H](O)[C@@H]1O
0.5 µg/mL,0.51 ×10⁴ /M/s,16 µg/mL,64 µg/mL,70 µM,0.72 µmol/min/mg,0.36 s⁻¹,8 µg/mL,8 µg/mL,≥ 2000 µg/mL,NC[C@@H]1O[C@H](O[C@H]2[C@@H](O)[C@H](O[C@@H]3[C@@H](O)[C@H](N)C[C@H](N)[C@H]3O[C@H]3O[C@H](CN)[C@@H](O)[C@H](O)[C@H]3N)O[C@@H]2CNC(=O)[C@H]2CCCN2)[C@H](N)[C@@H](O)[C@@H]1O
2 µg/mL,0.1 ×10⁴ /M/s,16 µg/mL,64 µg/mL,322 µM,0.57 µmol/min/mg,0.29 s⁻¹,8 µg/mL,16 µg/mL,≥ 2000 µg/mL,NC[C@@H]1O[C@H](O[C@H]2[C@@H](O)[C@H](O[C@@H]3[C@@H](O)[C@H](N)C[C@H](N)[C@H]3O[C@H]3O[C@H](CN)[C@@H](O)[C@H](O)[C@H]3N)O[C@@H]2CNC(=O)[C@@H](N)Cc2c[nH]c3ccccc23)[C@H](N)[C@@H](O)[C@@H]1O
1 µg/mL,0.47 ×10⁴ /M/s,64 µg/mL,64 µg/mL,75 µM,0.7 µmol/min/mg,0.35 s⁻¹,16 µg/mL,32 µg/mL,≥ 2000 µg/mL,NCCCC[C@@H](N)C(=O)NC[C@H]1O[C@@H](O[C@@H]2[C@@H](O)[C@H](N)C[C@H](N)[C@H]2O[C@H]2O[C@H](CN)[C@@H](O)[C@H](O)[C@H]2N)[C@H](O)[C@@H]1O[C@H]1O[C@@H](CN)[C@@H](O)[C@H](O)[C@H]1N
